Screening data as filed in PubChem.
FLuc stim CS – firefly luciferase counter-screen for stimulation assays; P08659; activation factor at 10 µM; ATPlite luciferase biochemical, luminescence, 10 min; 0 = ATP-free wells, 1 = DMSO control; 200,000 tested, under 10 active; AID 1027;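 active means luciferase activation factor, scaled between plate controls, of at least 2 with compound at 10 µM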
Target sequence (P08659 whole entry, looked up): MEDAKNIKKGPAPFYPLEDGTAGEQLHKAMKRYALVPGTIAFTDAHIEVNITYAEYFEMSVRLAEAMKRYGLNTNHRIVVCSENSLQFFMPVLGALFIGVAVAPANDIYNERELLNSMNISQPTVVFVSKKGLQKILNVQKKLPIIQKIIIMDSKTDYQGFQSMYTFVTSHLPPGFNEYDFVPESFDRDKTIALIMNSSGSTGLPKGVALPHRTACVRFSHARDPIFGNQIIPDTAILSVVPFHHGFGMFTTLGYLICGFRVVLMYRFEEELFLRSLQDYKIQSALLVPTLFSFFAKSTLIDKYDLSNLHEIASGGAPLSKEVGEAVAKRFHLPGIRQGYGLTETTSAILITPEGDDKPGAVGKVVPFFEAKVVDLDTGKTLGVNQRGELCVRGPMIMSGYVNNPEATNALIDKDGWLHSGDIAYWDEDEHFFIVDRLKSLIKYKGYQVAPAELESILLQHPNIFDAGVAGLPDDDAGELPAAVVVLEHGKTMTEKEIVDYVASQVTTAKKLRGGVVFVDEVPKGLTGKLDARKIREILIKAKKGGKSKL
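Assay system: Luciferase/luciferin reagent mix; Medium: PBS as buffer for the ATP substrate; Dosing: test compounds dosed from 2 mM stocks in 100% DMSO; Times: 10 min, room temperature; Signal: luminescence from luciferase reaction; Read-out: luciferase activation; Controls: No-ATP low control, compound-free enzyme-plus-ATP high control.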
APP 5'UTR act – activates APP 5'UTR luciferase reporter; SH-SY5Y APP 5'UTR luciferase reporter, luminescence; zero percent = DMSO vehicle wells; activation, % at 2 µM; 190,000 tested, 1% active; AID 1276;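 active means activation above a set limit, based on mean plus 3 SD of controls, cut at about 140% in these data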
sdo1 growth – sdo1-depleted yeast growth rescue. S. cerevisiae sdo1-depleted JHY4D growth rescue, OD600 30 h; stronger effect = higher value; pdr5 snq2 efflux-pump mutant strain. z-score at 10 µM. 140,000 tested, 0.21% active;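 active means z-score above 3 at both the 24 hr and the 30 hr optical density reads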;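 further: z-score against mean and SD of all compound wells on the same plate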
NF-kB neuron act – raises NF-kB expression in human neuronal cells; fold change at 12.5 µM; AID 1239; 190,000 tested, 1.6% active; NF-kB reporter expression; stronger effect = higher value; in the data active means fold change above about 3.3
STAT1 activator – STAT1 signaling activation | 200,000 tested, 2.6% active | activation (% of control), % at 5.5 µM | AID 932 | NIH 3T3 STAT1-luciferase reporter, IFN-gamma, luminescence; 100% = IFN-gamma alone, no compound;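 active means activation above the screen-wide mean activation plus 3 SD, cut at about 130% in these data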;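 further: raw ratio to IFN-gamma control signal so 100% means no change and 0% no light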
FLuc inh counter – Photinus pyralis luciferase inhibition counter-screen | inhibition, % at 10 µM | 200,000 tested, 1.5% active | P08659 | ATPLite firefly luciferase biochemical luminescence, 10 min;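 active means inhibition above about 50% when tested at 10 µM, limit read from the data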
* hit, by the source's call. Most compounds without a hit are left out; they make up all but 4.3% or so of the library.

Screening Nc1nccc(-c2ccc(-n3cccc3)cc2)n1 returned FLuc stim CS 1, APP 5'UTR act 29.3, NF-kB neuron act 1.51, STAT1 activator 114.9 and FLuc inh counter 2.5.
Cc1noc(C)c1CSc1nnc2c(C)cc3ccccc3n12 was read as APP 5'UTR act -8.3 and STAT1 activator 101.3.
For CCOC(=O)N1CCN(c2ccc3nnnn3n2)CC1 the results were FLuc stim CS 1, APP 5'UTR act 6.7, sdo1 growth 1.52, NF-kB neuron act 1.03, STAT1 activator 92.1 and FLuc inh counter -4.5.
Screening C/C(=N\Nc1nc(-c2ccccc2)cs1)c1cccs1 returned FLuc stim CS 0.7, APP 5'UTR act 115.7, sdo1 growth -0.12, NF-kB neuron act 0.64, STAT1 activator 145.1* and FLuc inh counter 31.0.
COc1cccc(NC(=O)Nc2ccc(C)c(Cl)c2)c1 was read as FLuc stim CS 0.8, APP 5'UTR act 54.7, NF-kB neuron act 1.98, STAT1 activator 132.6* and FLuc inh counter 15.1.
CCc1cc(C(=O)NNC(=S)Nc2ccccc2C)cs1 was read as FLuc stim CS 0.5, APP 5'UTR act 120.1, sdo1 growth 0.67, NF-kB neuron act 4.28*, STAT1 activator 118.9 and FLuc inh counter 49.8.
CCOC(=O)c1ccc2nc(Nc3nc4ccc(F)cc4s3)sc2c1 was read as FLuc stim CS 1, APP 5'UTR act -6.8, sdo1 growth 1.09, NF-kB neuron act 0.77, STAT1 activator 61.7 and FLuc inh counter 0.2.
Screening CCC(C)/C(C)=N/NC(=O)c1ccc(CSc2nc3ccccc3s2)cc1 (stereo unspecified) returned FLuc stim CS 1, APP 5'UTR act 45.6, sdo1 growth -0.51, NF-kB neuron act 1.26, STAT1 activator 129.7* and FLuc inh counter -3.4.
`N/C(=N\OC(=O)C12CC3CC(CC(C3)C1)C2)c1ccccc1` gave FLuc stim CS 0.4, APP 5'UTR act -11.1, sdo1 growth -2.04, NF-kB neuron act 1.48, STAT1 activator 100.8 and FLuc inh counter 64.7*.
For CCOC(=O)c1c(-c2ccccc2)csc1N1C(=O)Nc2ccccc2N1O the results were FLuc stim CS 1, APP 5'UTR act 3.5, NF-kB neuron act 1.26, STAT1 activator 101.5 and FLuc inh counter -1.2.
`O=C(NC1CCCCC1)C12CC3CC(CC(Cl)(C3)C1)C2` gave FLuc stim CS 1.1, APP 5'UTR act 13.8, sdo1 growth 0.73, NF-kB neuron act 0.99, STAT1 activator 93.5 and FLuc inh counter -6.1.
Nc1ncnc2c1nc(SCCO)n2Cc1ccccc1 was read as FLuc stim CS 1, APP 5'UTR act -10.5, NF-kB neuron act 1.05, STAT1 activator 95.0 and FLuc inh counter -1.7.
Screening O=c1c(-c2ccccc2)n[nH]c2ccccc12 returned FLuc stim CS 0.5, APP 5'UTR act 111.6, sdo1 growth 0.75, NF-kB neuron act 3.43*, STAT1 activator 124.4 and FLuc inh counter 49.6.
Screening COC(=O)Cc1ccc(NC(=S)N2CCN(C)CC2)cc1 returned FLuc stim CS 0.4, APP 5'UTR act 26.4, NF-kB neuron act 1, STAT1 activator 107.7 and FLuc inh counter 56.4*.
O=C(/C(=C/c1ccc(Cl)cc1)c1nc2ccccc2[nH]1)c1cccs1 was read as FLuc stim CS 1, APP 5'UTR act 38.8, sdo1 growth -2.8, NF-kB neuron act 0.57, STAT1 activator 86.3 and FLuc inh counter 2.7.
Screening O=C1c2cccc3c([N+](=O)[O-])ccc(c23)C(=O)N1Cc1cccnc1 returned FLuc stim CS 1.1, APP 5'UTR act -82.4, NF-kB neuron act 3.84*, STAT1 activator 105.7 and FLuc inh counter -5.2.
For C=CCOc1ccc(C2CC(C)=NN2c2ccccc2)cc1 (stereo unspecified) the results were FLuc stim CS 1, APP 5'UTR act 5.4, sdo1 growth -0.34, NF-kB neuron act 1.24, STAT1 activator 111.4 and FLuc inh counter -1.7.
For O=C(Cc1cccs1)N/N=C/C(Cl)=C/c1ccccc1 the results were FLuc stim CS 1, APP 5'UTR act 64.7, NF-kB neuron act 1.08, STAT1 activator 147.0* and FLuc inh counter -2.7.
Screening Cc1ccc(NC(=O)COc2ccccc2[N+](=O)[O-])nc1 returned FLuc stim CS 0.2, APP 5'UTR act 30.8, NF-kB neuron act 5.45*, STAT1 activator 94.8 and FLuc inh counter 79.6*.
